# Efflux pump inh = inhibitors of Candida antifungal efflux pumps expressed in yeast; S. cerevisiae Candida pump triplex, Nile Red efflux; inhibition, % at 10 µM; AID 485275; 0.44% of 330,000 active;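 active = plate passing quality check with inhibition over a set limit, or well fluorescence over plate mean plus 4 SD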;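 note: Nile Red retained in pooled yeast measured as flow cytometry median fluorescence; 0% = buffer negative control and 100% = Enniatin B positive control; higher means more Nile Red kept so more efflux inhibition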
# TAG inh = reduces triacylglycerol accumulation in H9c2 cells; Nile Red lipid (TAG) fluorescence; cells loaded with 200 µM oleic acid; inhibition, % at 12.5 µM; 0.66% of 230,000 active;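 active = pattern-corrected inhibition of lipid staining of at least 50% with the nuclear-stain viability signal not falling by more than 50%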;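 note: 0% = DMSO wells and 100% = triacsin C control wells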
# GalR3 antagonist = antagonists of human GalR3; HEK293 GalR3-CNG cAMP membrane potential fluorescence; galR3 body fused to GalR1 C-terminus; inhibition, % at 3 µM; 0.44% of 360,000 active; AID 651719;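 active = inhibition above the screen-wide average plus 3 SD, cut at about 13% in these data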;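 note: forskolin and galanin both at EC90 stimulate the cells; cAMP rise reported by CNG channel membrane potential dye signal; 0% = forskolin plus galanin with DMSO and 100% = forskolin alone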
# MC4R ag barr = human MC4R agonism via beta-arrestin; AID 540308; 0.98% of 360,000 active; activation, % at 8.9 µM; U2OS MC4R beta-arrestin complementation, luminescence; percent of melanotan II response, DMSO zero; P32245;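 active = activation above a per-plate cutoff, the mean activation of sample wells on that plate plus 3 SD, cut at about 8% in these data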
# Target sequence (P32245 whole entry, looked up): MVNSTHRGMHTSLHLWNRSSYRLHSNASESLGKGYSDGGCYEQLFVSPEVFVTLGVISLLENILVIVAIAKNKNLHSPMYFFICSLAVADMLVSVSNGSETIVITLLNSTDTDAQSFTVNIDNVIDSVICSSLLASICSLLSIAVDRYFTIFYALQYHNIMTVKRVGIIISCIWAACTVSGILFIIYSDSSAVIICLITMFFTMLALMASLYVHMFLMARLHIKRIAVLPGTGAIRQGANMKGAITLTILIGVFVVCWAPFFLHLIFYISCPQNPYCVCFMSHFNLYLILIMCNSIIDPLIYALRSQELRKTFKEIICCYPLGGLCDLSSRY
# Calb FLC = affects C. albicans growth with fluconazole. C. albicans CaCi-2 (fluconazole-resistant clinical isolate) + fluconazole, Alamar Blue growth, 48 h. growth inhibition, % (no concentration beside the values). 0.57% of 300,000 active;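 active = growth inhibition above about 58% in most replicates, limit read from the data, passing the limit was not always enough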;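 note: all wells also contain fluconazole at 8 µg/ml as a sub-toxic cotreatment; 0% = median of DMSO wells and 100% = median of geldanamycin control wells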
# MC4R antagonist = blocks human MC4R cAMP signaling; inhibition, % at 6.5 µM; MC4R-expressing cells, MTII-stimulated cAMP, LANCE TR-FRET; 0.48% of 360,000 active; AID 540295;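 active = inhibition above its plate's cutoff, the mean of tested wells on that plate plus 3 SD, cut at about 29% in these data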;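 note: 0% = Melanotan II alone and 100% = Melanotan II plus saturating MCL0020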
#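 System: U2OS cells stably expressing human melanocortin 4 receptor (MC4R). Reagent: Melanotan II challenge after compound preincubation. Doses: 6.5 µM. Times: 30-min compound, 1-h challenge, 1-h detection, room temperature. Measured by: TR-FRET with Eu-cAMP and labeled anti-cAMP, 671 nm. Replicates: singlicate.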
# GalR3 conf = GalR3 (human) antagonism, confirmation; shares compounds with GalR3 antagonist; HEK293 GalR3 CNG cAMP biosensor, membrane potential fluorescence; galR3 fused to GalR1 carboxy tail; challenged with forskolin and galanin at EC90; inhibition, % at 3 µM; 59% of 1,600 active;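 active = inhibition above the primary screen's cutoff, the mean inhibition of all screened compounds plus 3 SD, cut at about 13% in these data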;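 note: 0% = forskolin plus galanin and 100% = forskolin alone with DMSO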
# CNG parental = parental cell agonism counter-screen for GalR3 antagonists; HEK293-CNG parental cells, cAMP membrane potential fluorescence; normalised: DMSO wells 0%, forskolin wells 100%; activation, % at 3 µM; shares compounds with GalR3 antagonist; 10% of 1,600 active; AID 652268; in the data active = activation above about 1.3%
# * marks the source's active call; other numbers are inactive results; / = no result given. Most compounds without a hit are left out; they make up all but 2.9% or so of the library.
SMILES,Efflux pump inh,TAG inh,GalR3 antagonist,MC4R ag barr,Calb FLC,MC4R antagonist,GalR3 conf,CNG parental
COCC(C)NC(=O)c1cccc(Cl)c1 (stereo not given),0,-11,1,-2,-1,5,/,/
COc1ccc(S(=O)(=O)N2CCCCCC2)cc1NC(=O)CCNC(=O)c1ccccc1Cl,/,11,-5,-1,/,8,/,/
O=C(COc1ccc(Br)cc1Br)NC1CCCC1,0,8,42*,3,-5,-4,73*,0
COc1ccc(NS(=O)(=O)c2cccc(NC(=O)c3ccc(Cl)nc3)c2)cc1,0,-16,82*,-3,-4,6,96*,0
Cc1ccc(-n2c(=O)cc(N3CCN(C(=O)c4ccco4)CC3)[nH]c2=O)cc1,0,3,15*,-2,-2,5,0,0
COC(=O)[C@]12C[C@H](CC(=O)N3CCN(C(=O)c4ccco4)CC3)C(=O)N(Cc3ccc4c(c3)OCO4)C1=C[C@H](COCc1ccccc1)O[C@@H]2C,/,/,-6,/,/,/,/,/
Cc1ccc(/C=C/C(=O)Nc2ccc(S(=O)(=O)Nc3ncccn3)cc2)cc1,0,-13,13*,0,5,-1,6,0
CCC(C)c1ccc(OCC(=O)Nc2ccc(CN3CCOCC3)cc2)cc1 (stereo not given),-1,-20,18*,-1,9,3,9,0
COCCCn1c(-c2ccccc2Cl)n[nH]c1=S,0,-3,/,-1,-8,0,5,0
CCCOc1cccc(C2C(C(=O)c3ccc(C)o3)=C(O)C(=O)N2c2nc(C)c(C(C)=O)s2)c1 (stereo not given),0,18,28*,0,-9,21,13*,0
COc1ccc(OCCCC(=O)Nc2nc(-c3ccccn3)cs2)cc1,0,20,-3,-3,4,-1,/,/
COc1cc(-c2cc(NC(C)=O)c3ncc(-c4ccccc4)n3c2)cc(OC)c1OC,/,6,3,4,/,24,/,/
CCCN(C)C1CN(Cc2cn(Cc3ccc(C)cc3)nn2)S(=O)(=O)C1 (stereo not given),/,/,-7,/,/,/,/,/
O=C(O)COn1c(-c2ccc(Cl)cc2)nc2ccc(Cl)cc21,0,18,30*,-1,-6,7,14*,0
CCOc1ncccc1C(=O)OCC(=O)c1ccccc1Br,0,-2,16*,-2,15,-3,-3,0
COc1ccc(OC)c(CN(CC(C)C)S(=O)(=O)c2ccccc2Br)c1,/,/,-3,/,/,/,/,/
CCCCNC(=O)COC(=O)c1c2c(nc3ccccc13)/C(=C/c1cccs1)CC2,0,/,-9,5,/,13,/,/
CCOc1nc(C#N)nc(N2CCCCC2)n1,/,-16,95*,2,-9,4,108*,0
CC(=O)Nc1cccc(C(=O)/C=C/c2ccc(/C=C/C(=O)c3cccc(NC(C)=O)c3)cc2)c1,1,/,0,/,-14,/,/,/
C=CCN1[C@@H](CC(C)C)COc2cccc(NCCCN3CCOCC3)c2S1(=O)=O,/,/,-4,/,/,/,/,/
COc1ccc(C2=Nn3c(nnc3-c3ccccc3OC)SC2)cc1OC,0,60*,38*,-2,20,-48,46*,1.5*
O=C(NN1C(=O)/C(=C/c2cccc(O)c2)SC1=S)c1ccccc1O,0,/,2,-1,-1,-2,/,/
C/C(=C/C(=O)Nc1cccc(F)c1)N1CCCC1,0,8,17*,0,8,12,0,0
COC(=O)c1cccc(Nc2cc(C)n(-c3cccc(C(=O)OC)c3)c(=O)c2)c1,/,/,-7,/,/,/,/,/
CCOCC(=O)Nc1nnc(COC)s1,0,-6,3,0,-24,9,/,/
O=C(NNC(=S)NC(=O)c1ccccc1[N+](=O)[O-])c1ccccc1O,0,/,31*,-2,-24,6,-4,0

# Compound activity from PubChem BioAssay.
